Experimental data gathered from unrelated publications.
Lines come from different studies, so protocols differ. pIC50: −log10 of the molar value.
ache: Acetylcholinesterase (ache, Electrophorus electricus, UniProt O42275)
ALOX15: Polyunsaturated fatty acid lipoxygenase ALOX15 (ALOX15, Homo sapiens, UniProt P16050)
Sialidase-4: Sialidase-4 (Homo sapiens, UniProt Q8WWR8)

| Compound | target | read-out | action | method | notes | pIC50 |
| --- | --- | --- | --- | --- | --- | --- |
| O=[N+]([O-])c1ccc(-c2nnc(-c3ccc(OCc4cn(Cc5ccc(F)cc5)nn4)cc3)o2)cc1 | ache | enzyme activity | inhibitor | Ellman |  | < 4.00 |
| CCOC(=O)c1ccccc1-c1c2ccc(=O)cc-2oc2cc(OCCCNc3c(C4CCCCCC4)nc4ccccn34)ccc12 | ALOX15 | enzyme activity | inhibitor | absorbance |  | < 4.00 |
| CN1CC[C@@]2(C)c3cc(OC(=O)Nc4ccccc4)ccc3N(C)[C@@H]12 | Aldehyde dehydrogenase 1A1 (ALDH1A1, Homo sapiens, UniProt P00352) | enzyme activity | inhibitor | fluorescence |  | > 5.00 |
| Cc1cn([C@H]2[C@H]([C@H](O)[C@H](O)CO)OC(C(=O)O)=C[C@@H]2O)nn1 | Sialidase-4 | enzyme activity | inhibitor |  |  | 4.59 |
| c1ccc(Cn2cc(COc3ccc(-c4nnc(-c5ccccc5)o4)cc3)nn2)cc1 | ache | enzyme activity | inhibitor | Ellman |  | < 4.00 |
| O=C(/C=C/c1ccc(OC(=O)N2CCCC2)cc1)NC1CCN(Cc2ccccc2)CC1 | ache | enzyme activity | inhibitor | Ellman |  | 5.35 |
| CC(C)(C)c1cn([C@H]2[C@H]([C@H](O)[C@H](O)CO)OC(C(=O)O)=C[C@@H]2O)nn1 | Sialidase-4 | enzyme activity | inhibitor |  |  | 4.10 |
| CC(C)(C)OC(=O)NC1CCCN(C(=O)/C=C/c2ccc([N+](=O)[O-])cc2)C1 (stereo not drawn) | ache | enzyme activity | inhibitor | Ellman |  | < 4.30 |
| COc1cc(CCC(=O)N2CCC(Cc3ccccc3)CC2)ccc1OC(=O)N(c1ccccc1)c1ccccc1 | ache | enzyme activity | inhibitor | Ellman |  | 4.98 |
| CC(C)Cc1cn([C@H]2[C@H]([C@H](O)[C@H](O)CO)OC(C(=O)O)=C[C@@H]2O)nn1 | Sialidase-4 | enzyme activity | inhibitor |  |  | < 3.30 |
| O=C(N1CCC2(CC1)C[C@@H](CN1CCCCS1(=O)=O)CCO2)C1(c2ccccc2)CCCC1 | ATP-dependent RNA helicase DDX3X (DDX3X, Homo sapiens, UniProt O00571) | ATPase activity | inhibitor |  |  | < 4.30 |
| CCOC(=O)c1ccccc1-c1c2ccc(=O)cc-2oc2cc(OCCCNc3c(-c4ccc(OC(C)=O)cc4)nc4ccccn34)ccc12 | ALOX15 | enzyme activity | inhibitor | absorbance |  | < 4.00 |
| O=C(O)C1=C[C@H](O)[C@@H](NCc2ccc(-c3ccccc3)cc2)[C@H]([C@H](O)[C@H](O)CO)O1 | Sialidase-4 | enzyme activity | inhibitor |  |  | 3.59 |
| CCN(C)C(=O)Oc1ccc(/C=C/C(=O)NC2CCN(Cc3ccccc3)CC2)cc1OC | ache | enzyme activity | inhibitor | Ellman |  | 5.41 |
| CC(C)(C)NC(=O)N[C@H]1[C@H]([C@H](O)[C@H](O)CO)OC(C(=O)O)=C[C@@H]1O | Sialidase-4 | enzyme activity | inhibitor |  |  | < 3.30 |
| CC(C(=O)O)n1nc(Cn2cc3cc(OCCF)c(Cl)cc3n2)c2ccccc2c1=O (racemic) | Sphingosine 1-phosphate receptor 1 (S1PR1, Homo sapiens, UniProt P21453) | ligand displacement |  | radioligand | cell membranes | < 6.00 |
| CCOC(=O)c1ccccc1-c1c2ccc(=O)cc-2oc2cc(OCCCNc3c(-c4ccc([N+](=O)[O-])cc4)nc4ccccn34)ccc12 | ALOX15 | enzyme activity | inhibitor | absorbance |  | < 4.00 |
| CCCCCCCCCC(=O)N[C@@H](CCCN=C(N)N)C(=O)N[C@H](C(=O)N[C@@H](CCCCN)C(=O)N[C@@H](CCCN=C(N)N)C(=O)CCl)C(C)C | Furin (FURIN, Homo sapiens, UniProt P09958) | enzyme activity | inhibitor |  |  | 8.53 |
